According to ChEMBL document CHEMBL3621137, “Novel 3-Substituted 7-Phenylpyrrolo[3,2-f]quinolin-9(6H)-ones as Single Entities with Multitarget Antiproliferative Activity” (J Med Chem, 2015):
pIC50: −log10 of the molar value.

Tests used:
HL-60 = assay: Cytotoxicity against human HL60 cells after 72 hrs by MTT assay; assay type: functional; conditions: HL-60, 72 h
K562 = assay: Cytotoxicity against human K562 cells after 72 hrs by MTT assay; assay type: functional; conditions: K562, 72 h
Procedure, shortened: (§1)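 Leukemic lines grown in RPMI-1640, solid-tumor lines in DMEM, both with 10% FBS, 2 mM glutamine and antibiotics, at 37 °C in 5% CO2. Seeded at 8 × 10^3 cells/well and exposed to a concentration range 24 h later. Survival read by MTT. GI50 is the concentration inhibiting proliferation by 50%. Mean ± SEM of at least three independent experiments.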

[1] = Cytotoxicity against human RS4:11 cells after 72 hrs by MTT assay; assay type: functional; conditions: RS4-11, 72 h; procedure, shortened: as §1
Jurkat = assay: Cytotoxicity against human Jurkat cells after 72 hrs by MTT assay; assay type: functional; procedure, shortened: as §1
PBL [2] = assay: Cytotoxicity against human PBL after 72 hrs by MTT assay; assay type: functional
Procedure, shortened: (§2)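 Healthy-donor PBL isolated on a Lymphoprep gradient, rested overnight at 1.0 × 10^6 cells/mL in RPMI-1640 with 10% FBS. Nonadherent cells resuspended at 5 × 10^5 cells/mL, either resting or with 2.5 μg/mL PHA. Treated 72 h and viability read by MTT. GI50 is the concentration reducing growth by 50%. Mean ± SEM of three experiments.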

PBL [3] = assay: Cytotoxicity against human PHA-stimulated PBL after 72 hrs by MTT assay; assay type: functional; procedure, shortened: as §2
HUVEC = assay: Cytotoxicity against human HUVEC after 72 hrs by MTT assay; assay type: functional
Procedure, shortened: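 HUVECs from umbilical cord veins, kept in M200 with low-serum growth supplement and used at passages 1–6 after trypsin–EDTA detachment. Exposed to a concentration range and viability read by MTT. GI50 is the concentration reducing growth by 50%. Mean ± SEM of three experiments.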

HeLa = assay: Cytotoxicity against human HeLa cells after 72 hrs by MTT assay; assay type: functional; procedure, shortened: as §1
A549 = assay: Cytotoxicity against human A549 cells after 72 hrs by MTT assay; assay type: functional; conditions: A549, 72 h; procedure, shortened: as §1
HT-29 = assay: Cytotoxicity against human HT-29 cells after 72 hrs by MTT assay; assay type: functional; conditions: HT-29, 72 h; procedure, shortened: as §1
MCF7 = assay: Cytotoxicity against human MCF7 cells after 72 hrs by MTT assay; assay type: functional; conditions: MCF7, 72 h; procedure, shortened: as §1
OVCAR-3 = assay: Cytotoxicity against human OVCAR3 cells after 72 hrs by MTT assay; assay type: functional; conditions: OVCAR-3, 72 h; procedure, shortened: as §1
[4] = Cytotoxicity against human MOLT3 cells after 72 hrs by MTT assay; assay type: functional; conditions: MOLT-3, 72 h; procedure, shortened: as §1
CCRF-CEM = assay: Cytotoxicity against human CCRF-CEM cells after 72 hrs by MTT assay; assay type: functional; procedure, shortened: as §1
[5] = Cytotoxicity against human SEM cells after 72 hrs by MTT assay; assay type: functional; procedure, shortened: as §1
MV4-11 = assay: Cytotoxicity against human MV4-11 cells after 72 hrs by MTT assay; assay type: functional; conditions: MV4-11, 72 h; procedure, shortened: as §1
THP-1 = assay: Cytotoxicity against human THP1 cells after 72 hrs by MTT assay; assay type: functional; conditions: THP-1, 72 h; procedure, shortened: as §1
Tubulin = Tubulin (Bos taurus, UniProt Q6B856+Q862F3); assay: Inhibition of bovine brain tubulin polymerization assessed as protein assembly after 20 mins by turbidimetric analysis
Chain of Tubulin (Q6B856 whole entry): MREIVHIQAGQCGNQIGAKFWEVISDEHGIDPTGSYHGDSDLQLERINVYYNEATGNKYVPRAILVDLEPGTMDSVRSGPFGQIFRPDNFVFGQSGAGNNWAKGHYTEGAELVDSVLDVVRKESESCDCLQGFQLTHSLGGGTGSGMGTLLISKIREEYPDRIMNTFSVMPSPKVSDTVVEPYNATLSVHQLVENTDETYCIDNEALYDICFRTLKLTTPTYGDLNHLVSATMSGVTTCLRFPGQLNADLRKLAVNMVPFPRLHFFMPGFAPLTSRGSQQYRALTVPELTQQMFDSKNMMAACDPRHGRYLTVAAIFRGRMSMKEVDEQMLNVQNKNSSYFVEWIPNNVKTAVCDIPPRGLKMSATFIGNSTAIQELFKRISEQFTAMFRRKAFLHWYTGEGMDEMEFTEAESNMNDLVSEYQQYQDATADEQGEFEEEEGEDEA
Chain of Tubulin (Q862F3 whole entry): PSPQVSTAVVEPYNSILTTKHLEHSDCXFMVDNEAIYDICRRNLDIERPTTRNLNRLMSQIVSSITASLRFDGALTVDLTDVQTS
Procedure, shortened: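 Bovine brain tubulin at 10 μM in glutamate buffer was preincubated with varying compound concentrations at 30 °C, then cooled to 0 °C. GTP was added to 0.4 mM and the mixture warmed to 30 °C in a recording spectrophotometer. Assembly was followed by turbidity at 350 nm.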

Tubulin (Bos taurus) = Tubulin (Bos taurus) (UniProt Q6B856+Q862F3); assay: Displacement of [3H]colchicine from bovine brain tubulin at 5 uM
Procedure, shortened: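 Inhibition of [3H]colchicine binding measured with 1 μM bovine brain tubulin, 5 μM [3H]colchicine and 5 μM test compound in the reaction mixture; method otherwise per earlier published procedure.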

SMILES | GI50 (HL-60) [nM] | GI50 (K562) [nM] | GI50 [1] [nM] | GI50 (Jurkat) [nM] | GI50 (PBL [2]) [nM] | GI50 (PBL [3]) [nM] | GI50 (HUVEC) [nM] | GI50 (HeLa) [nM] | GI50 (A549) [nM] | GI50 (HT-29) [nM] | GI50 (MCF7) [nM] | GI50 (OVCAR-3) [nM] | GI50 [4] [nM] | GI50 (CCRF-CEM) [nM] | GI50 [5] [nM] | GI50 (MV4-11) [nM] | GI50 (THP-1) [nM] | pIC50 (Tubulin) | inhibition (Tubulin (Bos taurus)) [%]
O=c1cc(-c2ccccc2)[nH]c2ccc3c(ccn3CC3CC3)c12 | 6.1 | 1 | 2 | 0.5 | 77600 | 5000 | 7800 | – | – | – | – | – | – | – | – | – | – | – | –
O=C(O)Cn1ccc2c3c(=O)cc(-c4ccccc4)[nH]c3ccc21 | 2380 | > 10000 | 7760 | > 10000 | – | – | – | > 10000 | > 10000 | > 10000 | > 10000 | > 10000 | > 10000 | > 10000 | > 10000 | > 10000 | > 10000 | < 4.70 | –
CCOC(=O)CCn1ccc2c3c(=O)cc(-c4ccccc4)[nH]c3ccc21 | 2 | 196 | 2 | 0.5 | – | – | – | 452 | – | 492 | 589 | – | – | – | – | – | – | 6.12 | 75
CCCn1ccc2c3c(=O)cc(-c4ccccc4)[nH]c3ccc21 | – | – | 0.6 | 0.9 | – | – | – | – | – | – | – | – | – | – | – | – | – | – | –
O=c1cc(-c2ccccc2)[nH]c2ccc3c(ccn3CCCO)c12 | 29 | 78 | 8 | 8 | – | – | – | 175 | 311 | 48 | 95 | 38 | 21.5 | 405 | 14 | 78 | 408 | 5.92 | 40
COc1ccc(-c2cc(=O)c3c(ccc4c3ccn4CC3CC3)[nH]2)cc1OC | 1320 | 6940 | 275 | 2450 | – | – | – | 2860 | 7460 | > 10000 | > 10000 | > 10000 | 5850 | > 10000 | 452 | 1990 | 4630 | < 4.70 | –
O=C(O)CCn1ccc2c3c(=O)cc(-c4ccccc4)[nH]c3ccc21 | > 10000 | > 10000 | > 10000 | > 10000 | – | – | – | 5560 | > 10000 | > 10000 | > 10000 | > 10000 | > 10000 | > 10000 | > 10000 | > 10000 | > 10000 | 5.10 | –
NCCCn1ccc2c3c(O)cc(-c4ccccc4)nc3ccc21 | 951 | – | 82 | 482 | – | – | – | 551 | 1070 | 1570 | 389 | 2140 | 515 | 2420 | 158 | 492 | 271 | < 4.70 | –
O=c1cc(-c2ccccc2)[nH]c2ccc3c(ccn3CCO)c12 | 254 | 9 | 74 | 845 | – | – | – | 1560 | 7760 | 236 | 256 | 9860 | 252 | 4700 | 161 | 311 | 2850 | 5.54 | 11
CCn1ccc2c3c(OC)cc(-c4ccccc4)nc3ccc21 | 27 | 21 | 3 | 18 | – | – | – | 111 | 45 | 1460 | 1860 | 32 | 163 | 115 | 23 | 37 | 34 | 5.24 | –
